Experimental data gathered from unrelated publications.
Lines come from different studies, so protocols differ.
SLC22A2: Solute carrier family 22 member 2 (SLC22A2, Homo sapiens, UniProt O15244)

| Structure (SMILES) | tested on | assay | test system | conditions | endpoint | result |
| --- | --- | --- | --- | --- | --- | --- |
| CC[C@H](C)[C@H](NC(=O)[C@H](CCC(=O)O)NC(=O)[C@H](CO)NC(=O)[C@@H](NC(=O)[C@@H](N)CO)C(C)C)C(=O)N[C@@H](CCC(N)=O)C(=O)N[C@@H](CC(C)C)C(=O)N[C@@H](CCSC)C(=O)N[C@@H](Cc1cnc[nH]1)C(=O)N[C@@H](CC(N)=O)C(=O)N[C@@H](CC(C)C)C(=O)NCC(=O)N[C@@H](CCCCN)C(=O)N[C@@H](Cc1cnc[nH]1)C(=O)N[C@@H](CC(C)C)C(=O)N[C@@H](CC(N)=O)C(=O)N[C@@H](CO)C(=O)N[C@@H](CCSC)C(=O)N[C@@H](CCC(=O)O)C(=O)N[C@@H](CCCN=C(N)N)C(=O)N[C@H](C(=O)N[C@@H](CCC(=O)O)C(=O)N[C@@H](Cc1c[nH]c2ccccc12)C(=O)N[C@@H](CC(C)C)C(=O)N[C@@H](CCCN=C(N)N)C(=O)N[C@@H](CCCCN)C(=O)N[C@@H](CCCCN)C(=O)N[C@@H](CC(C)C)C(=O)N[C@@H](CCC(N)=O)C(=O)N[C@@H](CC(=O)O)C(=O)N[C@H](C(=O)N[C@@H](Cc1cnc[nH]1)C(=O)N[C@@H](CC(N)=O)C(=O)N[C@@H](Cc1ccccc1)C(=O)O)C(C)C)C(C)C | – | chemical stability, HPLC | aqueous buffer | 0.5 mg/mL, 2 min, pH 6.5 | compound remaining | 100% |
| COc1ccc(S(=O)(=O)ON=C2C=C(C)C(=O)C(C)=C2)cc1 | MDA-MB-468 | cell growth or viability | – | – | CC50 | 2570 nM |
| COc1ccc(-c2ocnc2C(=O)NCCCn2cncn2)cc1Cl | THLE | cell growth or viability | – | – | IC50 | 117 µM |
| CC(C)(O)c1ccccc1-c1ccc2[nH]c(/C=C/c3ccc(C(F)(F)F)cc3)nc2c1 | – | – | male human, plasma | oral, 60 mg, single dose, fasted, healthy volunteers | half-life | 3200 min |
| CON=C(N)c1ccc(-c2ccc(-c3ccc(C(N)=NOC)cc3)o2)cc1 | Cytochrome P450 1B1 (CYP1B1, Homo sapiens, UniProt Q16678) | enzyme activity, substrate | – | – | Km | 300 nM |
| O=C(O)CSc1nnc(Br)n1-c1ccc(C2CC2)c2ccccc12 | SLC22A2 | transporter uptake, inhibitor | MDCK-II | 100 µM, 5 min | inhibition | 26% |
| COC(=O)c1csc(C(=O)c2c[nH]c3ccccc23)n1 | Aryl hydrocarbon receptor (AHR, Homo sapiens, UniProt P35869) | reporter gene, agonist, luciferase | – | – | EC50 | 4.6 nM |
| C=C[C@H]1C[N@@]2CC[C@H]1C[C@@H]2[C@@H](O)c1ccnc2ccc(OC)cc12 | SLC22A2 | transporter uptake, inhibitor | MDCK-II | 100 µM, 5 min | inhibition | 78% |
| CC(C)n1cc(C#N)c2cc(-n3cc(C(=O)O)cn3)ccc21 | – | – | human, plasma | oral, 400 mg, single dose, fasted, healthy volunteers | half-life | 786 min |
